Measured values as given in article PMC8621847 (Research in Pharmaceutical Sciences, 2021).
Entries after “also recorded” stand apart in the source; their conditions may differ.

Legend:
HUVEC cell line = assay: MTT cytotoxicity assay, HUVEC normal cell line; type: cell-based; details: Homo sapiens, 48 h, read-out: IC50 HUVEC
Method in brief: (§1)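 Cells grown in RPMI-1640 with 10% FBS and 1% penicillin/streptomycin, seeded at 5-7 × 10^4 per well, 37 °C, 5% CO2. Test compound at final 1, 4, 6, 8, 10, 40, 60, 80 and 100 μM for 48 h. MTT (5 mg/mL in PBS) added for 3 h, formazan dissolved in DMSO, absorbance read at 570 nm. Doxorubicin (20 μM) was the positive control, untreated cells set 100% viability, and medium was the blank. Triplicate, repeated on three days.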

MCF-7 cell line = assay: MTT cytotoxicity assay, MCF-7 cell line; type: cell-based; details: for improvement of cytotoxicity by hybridization, compared with VIIa and VIIb: MCF-7, fused pyrazole hybrids versus benzoxazinones VIIa and VIIb; for cytotoxic effect on MCF-7 cell line (in words): MTT assay
Method in brief: as §1

Row | Structure (SMILES) | IC50 (HUVEC cell line) | improvement of cytotoxicity by hybridization, compared with VIIa and VIIb (MCF-7 cell line) | cytotoxic effect on MCF-7 cell line (in words) (MCF-7 cell line)
1 | COc1cccc2c1C(=O)c1c(O)c3c(c(O)c1C2=O)C[C@@](O)(C(=O)CO)C[C@@H]3O[C@H]1C[C@H](N)[C@H](O)[C@H](C)O1 [Doxorubicin, reference compound] | 21.17 ± 0.05 µM |  | 
2 | O=C(N/C(=C/c1ccc(Cl)cc1)c1nc2ccccc2c2cc(=O)[nH]n12)c1ccccc1 [IXa, (E)-N-(2-(4-chlorophenyl)-1-(2-oxo-2,3-dihydropyrazolo[1,5-c]quinazolin-5-yl)vinyl)benzamide] | 79 ± 3.71 µM | 3-4 times | 
3 | O=C(N/C(=C/c1ccc([N+](=O)[O-])cc1)c1nc2ccccc2c2cc(=O)[nH]n12)c1ccccc1 [IXb, (E)-N-(2-(4-nitrophenyl)-1-(2-oxo-2,3-dihydropyrazolo[1,5-c]quinazolin-5-yl)vinyl) benzamide] | 96.2 ± 4.66 µM | 3-4 times | 
4 | O=C(N/C(=C/c1ccc(Cl)cc1)c1nc2ccccc2c(=O)o1)c1ccccc1 [VIIa, (E)-N-(2-(4-chlorophenyl)-1-(4-oxo-4H-benzo[d][1,3]oxazin-2-yl)vinyl)benzamide] | 72.2 ± 1.5 µM |  | 
5 | O=C1OC(c2ccccc2)=N/C1=C\c1ccc(Cl)cc1 [Va, (Z)-4-(4-chlorobenzylidene)-2-phenyloxazol-5(4H)-one] | 96.4 ± 2.22 µM |  | no remarkable cytotoxic effect; also recorded: no inhibitory activity
6 | O=C1OC(c2ccccc2)=N/C1=C\c1ccc([N+](=O)[O-])cc1 [Vb, (Z)-4-(4-nitrobenzylidene)-2-phenyloxazol-5(4H)-one] | 93.3 ± 4.11 µM |  | no remarkable cytotoxic effect; also recorded: no inhibitory activity
7 | Cc1nc2ccccc2c(=O)n1N1C(=O)/C(=C/c2ccc(Cl)cc2)N=C1c1ccccc1 [XIIIa, (Z)-3-(4-(4-chlorobenzylidene)-5-oxo-2-phenyl-4,5-dihydro-1H-imidazol-1-yl)-2-methylquinazolin-4(3H)-one] | 94.41 ± 0.89 µM |  | 
8 | Cc1nc2ccccc2c(=O)n1N1C(=O)/C(=C/c2ccc([N+](=O)[O-])cc2)N=C1c1ccccc1 [XIIIb, (Z)-2-methyl-3-(4-(4-nitrobenzylidene)-5-oxo-2-phenyl-4,5-dihydro-1H-imidazol-1-yl) quinazolin-4(3H)-one] | 81.2 ± 6.17 µM |  | 
